Data: paper PMC3900297 (Biotechnology and applied biochemistry, 2013)
“And” between values parts separate entries of the source, which are not always exact repeats. Identical values can stand only once. Like-named read-outs stand apart in the source and are kept apart here.

Key:
CYP261D1 (P450-PE36) = assay: absorbance spectral titration; assay type: binding, Moritella sp. PE36; conditions: 0.1 M Na-Hepes pH 7.4, 0.5 mM EDTA, 25 °C, ambient pressure
How it was run: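 Recombinant His-tagged enzyme was expressed with […] and 0.5 mM IPTG for 48 h at 30 °C, then Ni-NTA purified. (+) and (−) forms were separated on cation-exchange and DEAE resins and dialyzed into Hepes/glycerol/KCl/TCEP. Titration spectra were taken in a stirred, thermostated cell and analysed by PCA/SVD against high-spin, low-spin and P420 standards. Spin-state changes were fitted to the tight-binding (square-root) equation.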

CYP261C1 (P450-SS9) = target: T1, CYP261C1 (P450-SS9) (Photobacterium profundum, UniProt Q6LGK6); assay: absorbance spectral titration; assay type: binding; conditions: μM
T1 sequence (Q6LGK6 1-480): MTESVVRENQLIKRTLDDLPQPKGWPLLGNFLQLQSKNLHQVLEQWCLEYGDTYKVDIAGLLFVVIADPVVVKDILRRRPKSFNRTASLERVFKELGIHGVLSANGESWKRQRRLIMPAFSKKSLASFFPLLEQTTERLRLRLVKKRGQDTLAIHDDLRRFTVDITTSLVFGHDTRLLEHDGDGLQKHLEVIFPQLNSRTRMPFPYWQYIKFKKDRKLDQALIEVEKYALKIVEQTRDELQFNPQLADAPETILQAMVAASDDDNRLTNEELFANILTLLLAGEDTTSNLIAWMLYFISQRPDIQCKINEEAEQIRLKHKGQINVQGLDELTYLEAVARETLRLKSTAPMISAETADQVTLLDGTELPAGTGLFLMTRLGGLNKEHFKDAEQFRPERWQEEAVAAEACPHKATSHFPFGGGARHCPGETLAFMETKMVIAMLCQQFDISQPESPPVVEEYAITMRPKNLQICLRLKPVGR
How it was run: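 Recombinant CYP261C1 expressed in E. coli TOPP3, Ni-NTA purified, then separated into (+) and (−) forms on cation/anion exchange. Fatty-acid titrations tracked by absorbance spectra at 25 °C in 0.1 M Na-Hepes pH 7.4 with 0.5 mM EDTA. Spectral series underwent PCA, with least-squares fitting to high-spin, low-spin and P420 standards. Kd came from the tight-binding (square-root) equation.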

Question: `CCCCC/C=C\C/C=C\C/C=C\C/C=C\CCCC(=O)O` [Arachidonic acid] was tested. Which Kd (CYP261D1 (P450-PE36); read-out: Arachidonic acid / KD, (+) conformer) did it give?
Answer: Its Kd is 3.1 ± 0.6 µM.

Question: What about the Kd (CYP261D1 (P450-PE36); read-out: Arachidonic acid / KD, (−) conformer) of the same compound?
Answer: The Kd was 8.9 ± 2.2 µM.

Question: What about the Kd (CYP261C1 (P450-SS9); Arachidonic acid / KD) of the same compound?
Answer: Its Kd is 9.7 µM and 10.4 µM.

Question: Which results are given for `CCCCCCCCCCCCCC(=O)O` [Myristic acid]?
Answer: Kd (CYP261D1 (P450-PE36); read-out: Myristic acid / KD, (+) conformer): 2.4 ± 0.7 µM; Kd (CYP261D1 (P450-PE36); read-out: Myristic acid / KD, (−) conformer): 3 ± 1 µM; Kd (CYP261C1 (P450-SS9); Myristic acid / KD): 8.1 µM and 3.6 µM
